Results: ChEMBL document CHEMBL1128177, “A 3-amino-4-hydroxy-3-cyclobutene-1,2-dione-containing glutamate analogue exhibiting high affinity to excitatory amino acid receptors” (J Med Chem, 1995)

Legend:
[1] = species on record: Rattus norvegicus; assay: (§1) Inhibition of stimulus-evoked kainate/AMPA receptor responses in CA1 pyramidal cells of the rat hippocampus before QUIS exposure.; format: functional
Summary of the method: (§2)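 Schaffer collateral-evoked CA1 field potential in 500 µm rat hippocampal slices, recording medium with 2.4 mM Mg2+, 34 °C. IC50 from 4-min doubling concentration steps, interpolated at 50% peak-amplitude loss; mean of ≥4 experiments. Measured first, then after 5 min 16 μM L-quisqualic acid and washout, then again after 5 min 2 mM L-α-aminoadipic acid and washout.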

[2] = biological target: T1, Glutamate NMDA receptor (Rattus norvegicus) (UniProt P35439+Q00959+Q00960+Q00961+Q62645+Q8VHN2+Q9R1M7); assay: (§3) Inhibition of stimulus-evoked CA1 pyramidal cell NMDA receptor of the rat hippocampus.; format: functional, tissue-based
Summary of the method: (§4)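 Transverse hippocampal slices (500 µm) from 30-50 day male Sprague-Dawley rats. Schaffer collateral stimulation at 0.1 ms, 4-30 V, 0.1 Hz. Extracellular field potential peak amplitude recorded in CA1 stratum radiatum at 34 °C. Medium held 0.1 mM Mg2+ plus 10 μM CNQX to isolate NMDA responses. Drug doubled every 4 min from subthreshold until >70% decline or 8 mM. IC50 interpolated from the log concentration plot; mean of ≥4 experiments.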

[3] = species on record: Rattus norvegicus; assay: (§5) Inhibition of stimulus-evoked kainate/AMPA receptor responses in CA1 pyramidal cells of the rat hippocampus after QUIS exposure.; format: functional; summary of the method: as §2
[4] = species on record: Rattus norvegicus; assay: Inhibition of stimulus-evoked response in lateral perforant path of the rat hippocampus.
[5] = species on record: Rattus norvegicus; assay: as §5; format: functional, organism-based; summary of the method: as §2
[6] = biological target: Glutamate NMDA receptor; assay: as §3; format: functional, tissue-based; summary of the method: as §4
[7] = biological target: Glutamate NMDA receptor; assay: Inhibition of stimulus-evoked […] NMDA receptor response in lateral perforant path of the rat hippocampus.; format: functional, tissue-based
Summary of the method: (§6)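 Rat hippocampal slices (500 µm, male Sprague-Dawley, 30-50 days) with perforant path stimulation (0.1 ms, 4-30 V, 0.1 Hz). Field potential recorded in the dentate granule cell synaptic field of the lateral or medial perforant path at 34 °C. Drug doubled every 4 min from subthreshold up to >70% inhibition or 8 mM. IC50 interpolated from fractional peak amplitude vs log concentration; mean of ≥4 experiments.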

[8] = species on record: Rattus norvegicus; assay: as §1; format: functional, organism-based; summary of the method: as §2
[9] = biological target: T1, Glutamate NMDA receptor (Rattus norvegicus); assay: Inhibition of stimulus-evoked […] NMDA receptor response in medial perforant path of the rat hippocampus.; format: functional, tissue-based; summary of the method: as §6
[10] = species on record: Rattus norvegicus; assay: Inhibition of stimulus-evoked kainate/AMPA receptor responses in CA1 pyramidal cells of the rat hippocampus after reversal with alpha AA.; format: functional; summary of the method: as §2

Compound	C50 [1] [mM]	C50 [2] [mM]	C50 [3] [mM]	C50 [4] [mM]	IC50 [5] [mM]	IC50 [6] [mM]	IC50 [7] [mM]	IC50 [8] [mM]	C50 [9] [mM]	C50 [10] [mM]
Cl.NCC/N=c1\c(O)c(O)c1=O	>10	3.5	>10	> 10						
NCCC/N=c1\c(O)c(O)c1=O					> 10	5.3	> 10	> 10		
N[C@@H](C/N=c1\c(O)c(O)c1=O)C(=O)O	0.0011	0.01	0.00055	0.0034					0.0059	0.001
